Measurements from article PMC5307915 (Pharmacognosy Magazine, 2017).

Assays:
purified human IDO [1] = target: T1, purified human IDO (Homo sapiens, UniProt P14902); test: IDO assay; type: biochemical; conditions: for inhibition at 100 µM: read-out: IDO inhibition at 100 μM (%)
In short: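 Test compound, serially diluted in DMSO, mixed with 1 μg purified human IDO in 50 mM potassium phosphate, pH 6.5. Ascorbic acid, methylene blue, catalase and 200 μM L-tryptophan added; 1 h at 37°C. Stopped with 30% TCA, 15 min at 65°C, then centrifuged. Supernatant mixed 1:1 with Ehrlich's reagent at RT; kynurenine read at 480 nm. Screened at 100 μM; IC50 from lower concentrations; menadione as positive control; at least triplicate.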

purified human IDO [2] = target: T1, purified human IDO; test: Determination of inhibition pattern of IDO inhibitors; type: biochemical
In short: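 Same kynurenine assay with purified human IDO (37°C, 1 h, Ehrlich's reagent, A480), run at five L-tryptophan concentrations crossed with four inhibitor concentrations, including zero. Mode of inhibition was taken from Lineweaver-Burk plots. Ki was calculated from the y-intercept, (1 + [I]/Ki)/Vmax. Independent measurements, at least triplicate.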

T1 sequence (P14902 whole entry): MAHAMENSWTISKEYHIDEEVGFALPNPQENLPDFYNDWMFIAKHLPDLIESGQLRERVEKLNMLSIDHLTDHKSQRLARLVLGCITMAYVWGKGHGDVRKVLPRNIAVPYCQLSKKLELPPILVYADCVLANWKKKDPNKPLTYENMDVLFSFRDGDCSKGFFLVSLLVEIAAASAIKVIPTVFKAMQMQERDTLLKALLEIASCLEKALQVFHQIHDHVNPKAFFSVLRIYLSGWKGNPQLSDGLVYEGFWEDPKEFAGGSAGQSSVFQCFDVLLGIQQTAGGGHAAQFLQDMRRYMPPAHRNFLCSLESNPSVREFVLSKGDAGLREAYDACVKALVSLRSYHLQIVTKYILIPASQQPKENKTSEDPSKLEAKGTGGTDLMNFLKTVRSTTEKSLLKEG

| inhibition at 100 µM (purified human IDO [1]) [%] | IC50 (purified human IDO [1]) [µM] | Ki (purified human IDO [2]) [µM] | SMILES |
| --- | --- | --- | --- |
| 5.86 ± 3.08 |  |  | Cc1cc(=O)c2c(CO)cc(O)cc2o1 [Compound 10, 7-hydroxy-5-(hydroxymethyl)-2-methylchromone] |
| 67.4 ± 2.53 | 46.5 ± 1.51 | 85.3 | O=C1c2cccc(O)c2C(=O)c2c(O)cc(CO)cc21 [Compound 1, aloe emodin] |
| 10.2 ± 1.75 |  |  | Cc1cc(O)cc(O)c1 [Compound 11, 5-methylresorcinol] |
|  | 3.71 ± 1.26 |  | CC1=CC(=O)c2ccccc2C1=O [Menadione, reference compound] |
